The record followed here is ChEMBL document CHEMBL1129363, “(S)-13-[(dimethylamino)methyl]-10,11,14,15-tetrahydro-4,9:16, 21-dimetheno-1H, 13H-dibenzo[e,k]pyrrolo[3,4-h][1,4,13]oxadiazacyclohexadecene-1,3(2H)-d ione (LY333531) and related analogues: isozyme selective inhibitors of protein kinase C beta” (J Med Chem, 1996).

Data set [1] is described as follows: Inhibition of Bovine heart cAMP-dependent protein kinase. Also on record: species or system Bos taurus. The method in brief:
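Bovine heart cAMP-dependent kinase catalytic subunit with 200 µg/mL histone type HL substrate in 20 mM HEPES pH 7.5, 10 mM MgCl₂, 30 µM [γ-³²P]ATP; inhibitor in DMSO; 30 °C, 10 min; TCA-stopped, precipitate filtered and scintillation-counted. Average of at least three independent determinations from eight-point titration curves.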

The target in data set [2] is Protein kinase C eta type (Homo sapiens, UniProt P24723). As to the kind of experiment: Inhibition of Protein kinase C eta.
Data set [3] can be described thus: Effective concentration for 50% inhibition of endothelial cell based plasminogen activity relative to control by beta-PDBu stimulation. It counts as functional. The procedure, abridged: (§1)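 Bovine retinal capillary endothelial cells (passages 3–10), grown to confluence (10⁵ cells/well) in EGM with 10% FBS, switched to DME/10% FBS 24 h before assay; treated with 4β-PDBu plus compound in DMSO, 37 °C, 48 h. Lysate (25 mM NH₄OH, 0.5% Triton X-100) incubated with plasminogen and 1 mM chromogenic substrate, 25 °C 45 min, A410 against urokinase/tPA standard curve.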

Data set [4] deals with Proto-oncogene tyrosine-protein kinase Src (Homo sapiens, UniProt P12931). In words: Inhibition of src kinase.
In data set [5] the target is T1, Protein kinase C zeta type (Homo sapiens, UniProt Q05513).
T1 sequence (Q05513 whole entry): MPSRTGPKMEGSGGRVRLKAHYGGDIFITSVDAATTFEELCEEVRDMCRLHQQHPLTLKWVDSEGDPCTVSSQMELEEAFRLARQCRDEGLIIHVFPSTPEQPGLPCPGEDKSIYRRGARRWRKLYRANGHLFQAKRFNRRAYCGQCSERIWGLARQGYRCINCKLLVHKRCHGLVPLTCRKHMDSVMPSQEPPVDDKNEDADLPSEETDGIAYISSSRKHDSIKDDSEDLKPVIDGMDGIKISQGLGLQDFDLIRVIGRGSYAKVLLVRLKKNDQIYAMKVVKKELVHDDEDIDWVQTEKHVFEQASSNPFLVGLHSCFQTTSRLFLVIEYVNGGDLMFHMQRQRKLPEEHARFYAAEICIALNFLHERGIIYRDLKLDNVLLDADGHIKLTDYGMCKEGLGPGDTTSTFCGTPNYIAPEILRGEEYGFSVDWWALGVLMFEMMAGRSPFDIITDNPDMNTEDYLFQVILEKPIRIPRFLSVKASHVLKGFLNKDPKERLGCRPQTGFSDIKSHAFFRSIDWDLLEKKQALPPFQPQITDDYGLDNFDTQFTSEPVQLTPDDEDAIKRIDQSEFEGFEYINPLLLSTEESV
In words: Inhibition of Protein kinase C zeta.

The target in data set [6] is Protein kinase C gamma type (Homo sapiens, UniProt P05129). In words: Inhibition of Protein kinase C gamma.
Data set [7] has as its target T2, Protein kinase C epsilon type (Homo sapiens, UniProt Q02156).
T2 sequence (Q02156 whole entry): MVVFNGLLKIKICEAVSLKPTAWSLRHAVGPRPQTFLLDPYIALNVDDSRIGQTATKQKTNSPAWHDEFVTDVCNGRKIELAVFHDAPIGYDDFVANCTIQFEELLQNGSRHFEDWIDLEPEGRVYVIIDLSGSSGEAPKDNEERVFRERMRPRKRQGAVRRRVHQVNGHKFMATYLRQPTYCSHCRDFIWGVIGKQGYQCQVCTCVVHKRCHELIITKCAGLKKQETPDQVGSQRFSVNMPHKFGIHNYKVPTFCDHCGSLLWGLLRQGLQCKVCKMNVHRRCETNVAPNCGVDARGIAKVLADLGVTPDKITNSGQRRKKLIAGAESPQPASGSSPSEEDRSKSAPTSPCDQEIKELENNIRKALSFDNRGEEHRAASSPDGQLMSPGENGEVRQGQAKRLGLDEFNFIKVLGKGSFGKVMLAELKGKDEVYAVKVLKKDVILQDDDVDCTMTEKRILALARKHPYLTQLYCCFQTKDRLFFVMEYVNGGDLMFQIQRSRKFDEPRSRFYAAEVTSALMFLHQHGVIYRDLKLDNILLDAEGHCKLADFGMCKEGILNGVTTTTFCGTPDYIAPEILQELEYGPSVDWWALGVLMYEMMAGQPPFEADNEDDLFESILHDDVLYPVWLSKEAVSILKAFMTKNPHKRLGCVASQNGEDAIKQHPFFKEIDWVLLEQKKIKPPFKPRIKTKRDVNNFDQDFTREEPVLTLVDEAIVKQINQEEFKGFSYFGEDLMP
In words: Inhibition of Protein kinase C epsilon.

A short description of data set [8]: Effective dose against plasminogen activator activity stimulated by phorbol ester in endothelial cells. It counts as functional. The settings on record: Endothelial cell; read-out: ED50 (the source's name).
The nature of data set [9]: Inhibition of rat brain Casein kinase II.
In data set [10] the target is Protein kinase C delta type (Homo sapiens, UniProt Q05655). As to the kind of experiment: Inhibition of Protein kinase C delta.
Data set [11] is described as follows: Effective concentration for 50% inhibition of endothelial cell- based plasminogen activator activity relative to control by beta-PDBu stimulation. It counts as functional. The procedure, abridged: as §1
Data set [12] is described as follows: Concentration for 50% cell death determined by lysosomal staining in the neutral red viability assay. The settings on record: read-out: Tox50. The procedure, abridged: (§2)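 Bovine retinal capillary endothelial cells, passages 3–10, were grown to confluence (10⁵ cells/well) in EGM with 10% FBS. Medium was switched to DME with 10% FBS 24 h before the assay. Compound in DMSO was added for 48 h at 37 °C. Viability was read by neutral red lysosomal staining, and the value is the concentration giving 50% cell death.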

Data set [13] addresses T3, Protein kinase C beta type (Homo sapiens, UniProt P05771). In words: Inhibition of Protein kinase C beta 1.
Data set [14] addresses T3, Protein kinase C beta type. In words: Inhibition of Protein kinase C beta 2.
Data set [15] deals with Protein kinase C alpha type (Homo sapiens, UniProt P17252). As to the kind of experiment: Inhibition of Protein kinase C alpha.
In data set [16] the target is Protein kinase C (PKC). As to the kind of experiment: (§3) Inhibition of rat brain Protein kinase C.
The nature of data set [17]: Inhibition of purified mammalian brain calcium [Ca(2+)]/Calmodulin dependent kinase.
Data set [18] is described as follows: Effective concentration for 50% inhibition of Endothelial cell- based plasminogen activator activity relative to control by beta-PDBu stimulation. It counts as functional. The method in brief:
as §1

The nature of data set [19]: Concentration for 50% cell death determined by lysosomal staining in the neutral red viability assay. The following applies: read-out: Tox50. The procedure, abridged: as §2
The target of data set [20] is Protein kinase C (PKC). The description is as §3. The procedure, abridged: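 Purified rat-brain PKC was used as enzyme. Values are averages of at least three independent determinations, each from an eight-point titration curve.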
The source holds these as a separate data set.

Structures are written as SMILES. Where only a bound is given, the exact number is not on record here.

Protein kinase C delta type, sequence (Q05655 whole entry): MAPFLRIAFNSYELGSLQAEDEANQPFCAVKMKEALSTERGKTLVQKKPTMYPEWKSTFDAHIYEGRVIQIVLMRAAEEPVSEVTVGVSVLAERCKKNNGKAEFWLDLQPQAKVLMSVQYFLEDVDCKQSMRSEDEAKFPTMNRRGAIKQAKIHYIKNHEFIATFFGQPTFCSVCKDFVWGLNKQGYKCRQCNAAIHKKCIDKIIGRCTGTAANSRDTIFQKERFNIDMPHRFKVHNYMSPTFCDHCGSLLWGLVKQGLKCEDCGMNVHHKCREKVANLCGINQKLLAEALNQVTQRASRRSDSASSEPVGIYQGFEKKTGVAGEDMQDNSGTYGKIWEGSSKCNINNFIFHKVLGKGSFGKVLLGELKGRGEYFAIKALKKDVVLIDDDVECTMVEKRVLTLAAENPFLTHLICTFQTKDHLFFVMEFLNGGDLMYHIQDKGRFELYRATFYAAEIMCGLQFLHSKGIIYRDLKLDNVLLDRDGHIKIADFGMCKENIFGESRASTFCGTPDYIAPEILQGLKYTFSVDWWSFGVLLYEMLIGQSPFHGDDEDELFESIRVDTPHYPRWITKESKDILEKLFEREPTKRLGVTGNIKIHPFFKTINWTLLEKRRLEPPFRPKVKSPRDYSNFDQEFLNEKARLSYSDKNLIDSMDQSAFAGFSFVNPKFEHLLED
Proto-oncogene tyrosine-protein kinase Src, sequence (P12931 2-536 limits assumed): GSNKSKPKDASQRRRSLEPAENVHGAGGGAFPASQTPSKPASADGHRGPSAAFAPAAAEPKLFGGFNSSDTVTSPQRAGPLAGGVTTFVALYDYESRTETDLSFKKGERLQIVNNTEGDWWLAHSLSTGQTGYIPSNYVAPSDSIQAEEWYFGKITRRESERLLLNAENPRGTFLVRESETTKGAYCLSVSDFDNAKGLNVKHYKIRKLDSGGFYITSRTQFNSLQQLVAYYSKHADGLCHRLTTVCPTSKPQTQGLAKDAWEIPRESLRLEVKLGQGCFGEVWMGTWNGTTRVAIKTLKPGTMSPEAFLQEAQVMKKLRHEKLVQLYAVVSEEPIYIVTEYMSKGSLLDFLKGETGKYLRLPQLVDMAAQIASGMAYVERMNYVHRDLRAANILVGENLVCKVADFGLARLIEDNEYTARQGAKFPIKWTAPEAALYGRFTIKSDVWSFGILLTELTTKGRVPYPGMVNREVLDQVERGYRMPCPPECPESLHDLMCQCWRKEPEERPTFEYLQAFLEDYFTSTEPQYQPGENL
T3 sequence (P05771 whole entry): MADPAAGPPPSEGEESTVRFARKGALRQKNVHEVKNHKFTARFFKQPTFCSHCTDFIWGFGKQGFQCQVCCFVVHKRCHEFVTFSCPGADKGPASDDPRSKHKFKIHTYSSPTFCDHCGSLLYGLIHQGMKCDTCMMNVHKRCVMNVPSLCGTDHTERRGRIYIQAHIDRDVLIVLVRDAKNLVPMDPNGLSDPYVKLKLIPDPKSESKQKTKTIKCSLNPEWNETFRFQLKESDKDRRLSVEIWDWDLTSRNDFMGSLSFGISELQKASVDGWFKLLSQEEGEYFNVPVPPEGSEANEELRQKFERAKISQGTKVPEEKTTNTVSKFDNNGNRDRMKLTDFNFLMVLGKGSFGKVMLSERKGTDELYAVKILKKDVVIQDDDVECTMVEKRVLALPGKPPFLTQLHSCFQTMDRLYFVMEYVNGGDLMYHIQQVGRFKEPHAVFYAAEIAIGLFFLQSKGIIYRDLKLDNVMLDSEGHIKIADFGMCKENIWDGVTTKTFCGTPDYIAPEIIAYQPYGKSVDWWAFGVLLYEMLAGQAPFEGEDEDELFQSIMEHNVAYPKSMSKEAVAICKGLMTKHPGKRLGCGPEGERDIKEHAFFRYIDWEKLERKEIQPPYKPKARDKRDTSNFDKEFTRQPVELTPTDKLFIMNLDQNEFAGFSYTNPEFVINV
Protein kinase C eta type, sequence (P24723 whole entry): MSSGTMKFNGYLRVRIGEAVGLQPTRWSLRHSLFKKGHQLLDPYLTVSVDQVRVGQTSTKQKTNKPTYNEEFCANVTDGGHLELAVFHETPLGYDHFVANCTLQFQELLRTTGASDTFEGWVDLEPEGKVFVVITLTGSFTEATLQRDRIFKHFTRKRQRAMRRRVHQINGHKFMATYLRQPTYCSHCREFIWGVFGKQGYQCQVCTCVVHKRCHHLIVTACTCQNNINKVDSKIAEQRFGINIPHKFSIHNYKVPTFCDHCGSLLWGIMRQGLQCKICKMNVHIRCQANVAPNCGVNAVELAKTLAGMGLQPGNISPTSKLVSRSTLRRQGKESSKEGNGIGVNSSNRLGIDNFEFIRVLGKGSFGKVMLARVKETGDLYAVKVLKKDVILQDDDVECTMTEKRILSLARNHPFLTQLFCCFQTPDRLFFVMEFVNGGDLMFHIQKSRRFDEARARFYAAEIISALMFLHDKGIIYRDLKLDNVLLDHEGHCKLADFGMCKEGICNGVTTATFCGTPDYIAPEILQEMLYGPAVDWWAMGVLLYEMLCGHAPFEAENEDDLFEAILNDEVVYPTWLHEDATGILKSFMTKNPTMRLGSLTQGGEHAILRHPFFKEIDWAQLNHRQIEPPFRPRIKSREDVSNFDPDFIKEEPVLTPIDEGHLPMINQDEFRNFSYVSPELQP

Regarding `O=C1NC(=O)C2=C1c1cn(c3ccccc13)CCO[C@H](CO)CCn1cc2c2ccccc21`, the IC50 (usually the concentration that gives 50% inhibition) was > 100000 nM in data set [1]; 300 nM in data set [2]; > 100000 nM in [4]; 8700 nM in data set [5]; 2000 nM in data set [6]; 79000 nM in data set [7]. Moreover, the IC50 in data set [9] was > 100000 nM. The EC50 in data set [3] and in data set [8] was 3000 nM in each case.
Turning to `CNC[C@@H]1CCn2cc(c3ccccc32)C2=C(C(=O)NC2=O)c2cn(c3ccccc23)CCO1`, the IC50 in [10] came out at 170 nM; in data set [1], 49000 nM; in [2], 31 nM; in data set [6], 270 nM; in data set [7], 1100 nM. Further, the EC50 in data set [11] and in data set [8] was 240 nM in each case.
As for `O=C1NC(=O)C2=C1c1cn(c3ccccc13)CCO[C@H](CN1CCOCC1)CCn1cc2c2ccccc21`, the IC50 is 2000 nM in data set [10]; 1700 nM in data set [2]; > 5000 nM in data set [5]; 2500 nM in data set [6]; 49 nM in data set [13]; > 5000 nM in data set [7]. Further, the IC50 in data set [14] was found to be 38 nM. In addition, in data set [12], the CC50 was > 20000 nM. Moreover, the EC50 in [8] worked out at 3500 nM.
Regarding `O=C1NC(=O)C2=C1c1cn(c3ccccc13)CCO[C@H](CNS(=O)(=O)c1ccccc1)CCn1cc2c2ccccc21`, the half-inhibitory concentration (IC50) in data set [10] was 880 nM; in data set [1] it was > 100000 nM; in data set [2], 1900 nM; in data set [4], > 100000 nM; in data set [5] it was > 5000 nM; in data set [6], > 5000 nM. Also, the IC50 in data set [15] was > 5000 nM; in data set [7], > 5000 nM; in data set [16] it was 10000 nM; in [9] it was > 100000 nM. The EC50 in [11] and in data set [8] was > 2000 nM each time. Further, in data set [12], the CC50 is > 2000 nM.
In the case of `NC[C@@H]1CCn2cc(c3ccccc32)C2=C(C(=O)NC2=O)c2cn(c3ccccc23)CCO1`, the IC50 in [10] was 2600 nM; in data set [1], 83000 nM; in [17] it was 2700 nM; in [2], 240 nM; in [4] it was 89000 nM; in [6] it was 2100 nM. The IC50 was 1100 nM in data set [15], > 5000 nM in [7] and > 100000 nM in [9]. The EC50 in [11] and in data set [8] was 7500 nM throughout. Also, the CC50 in data set [12] is > 20000 nM.
Take `O=C1NC(=O)C2=C1c1cn(c3ccccc13)CCO[C@H](CNCc1ccccc1)CCn1cc2c2ccccc21`: the IC50 in data set [10] is 7800 nM; in data set [1], > 100000 nM; in data set [2], 2500 nM; in [4] it was > 100000 nM; in [5], 54000 nM; in data set [6], 6500 nM. Besides, the IC50 in data set [15] was 6300 nM; in [13] it was 330 nM; in data set [7], 57000 nM; in data set [16], 4200 nM; in [14] it was 310 nM; in data set [9] it was > 100000 nM. Also, the EC50 in [11] and in data set [8] was 4300 nM each time. The CC50 in [12] was > 20000 nM.
With `O=C1NC(=O)C2=C1c1cn(c3ccccc13)CCO[C@H](CN1CCCC1)CCn1cc2c2ccccc21`, the IC50 is 3300 nM in [10]; > 100000 nM in data set [1]; 5300 nM in data set [17]; 350 nM in data set [2]; 11000 nM in data set [4]; 2200 nM in data set [6]. Moreover, the IC50 in [15] was 3500 nM; in [7], 3800 nM; in data set [9], > 100000 nM. Besides, the EC50 in data set [11] and in data set [8] was 550 nM throughout. Moreover, the CC50 in data set [12] is > 10000 nM.
With `CN1CCN(C[C@@H]2CCn3cc(c4ccccc43)C3=C(C(=O)NC3=O)c3cn(c4ccccc34)CCO2)CC1`, the IC50 was 2800 nM in data set [10]; 2000 nM in data set [2]; > 5000 nM in data set [5]; 3200 nM in data set [6]; 30 nM in data set [13]; > 5000 nM in data set [7]. The same compound showed an IC50 in [14] of 24 nM. Also, the EC50 in data set [18] and in data set [8] was 550 nM each time. Further, the CC50 in data set [12] is > 20000 nM.
As for `CN(C)C[C@@H]1CCn2cc(c3ccccc32)C2=C(C(=O)NC2=O)c2cn(c3ccccc23)CCO1` [RUBOXISTAURIN], the CC50 in [19] is > 20000 nM. The IC50 is > 100000 nM in data set [1]; 6200 nM in [17]; 52 nM in data set [2]; 320 nM in [20]; 300 nM in [6]; > 100000 nM in data set [9]. In data set [8], the EC50 turned out to be 210 nM.
For `CN[C@@H]1C[C@H]2O[C@@](C)([C@@H]1OC)n1c3ccccc3c3c4c(c5c6ccccc6n2c5c31)C(=O)NC4` [STAUROSPORINE], in data set [17], the IC50 amounted to 4 nM. The CC50 in data set [12] is < 20 nM.
